Our source for the Glutamate uptake remaining (% of control) and Ki values is ChEMBL document CHEMBL1135989, “Synthesis and in vitro pharmacology of substituted quinoline-2,4-dicarboxylic acids as inhibitors of vesicular glutamate transport” (J Med Chem, 2002).

Each structure is given as a SMILES string.

The target in test [1] is T1, Vesicular glutamate transporter 3 (Rattus norvegicus) (UniProt Q7TSF2).
T1 sequence (whole entry): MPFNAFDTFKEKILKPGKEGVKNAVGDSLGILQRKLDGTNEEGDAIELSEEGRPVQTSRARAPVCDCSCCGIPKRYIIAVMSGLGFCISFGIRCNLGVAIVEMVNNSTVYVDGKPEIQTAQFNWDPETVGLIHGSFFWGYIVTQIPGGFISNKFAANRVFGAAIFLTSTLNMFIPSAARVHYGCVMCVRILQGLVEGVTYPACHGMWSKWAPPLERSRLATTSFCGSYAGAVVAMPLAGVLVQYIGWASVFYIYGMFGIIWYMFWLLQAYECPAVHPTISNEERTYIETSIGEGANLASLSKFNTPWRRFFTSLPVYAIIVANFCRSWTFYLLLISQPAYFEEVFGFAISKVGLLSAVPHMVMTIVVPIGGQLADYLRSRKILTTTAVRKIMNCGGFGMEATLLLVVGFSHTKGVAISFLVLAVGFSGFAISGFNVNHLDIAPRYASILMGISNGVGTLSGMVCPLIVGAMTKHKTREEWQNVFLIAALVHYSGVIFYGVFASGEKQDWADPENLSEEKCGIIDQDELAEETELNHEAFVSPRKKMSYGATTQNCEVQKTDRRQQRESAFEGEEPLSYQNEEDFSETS
The test is described as follows: Inhibition of Vesicular glutamate transporter (VGLUT) by the ability to block the uptake of 250 uM of [3,4-3H]-L-glutamate into synaptic vesicles isolated from rat forebrain at a 20 fold excess (5 mM) of inhibitor. The class given is functional. The essentials:
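Inhibitor at 5 mM added with substrate. Quenched in ice-cold 150 mM KCl, filtered, counted by LSC. ATP-free uptake subtracted. Expressed as % of control uptake, mean ± SEM (n).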

The target in test [2] is T1, Vesicular glutamate transporter 3 (Rattus norvegicus). As to the kind of experiment: Inhibition of Vesicular glutamate transporter (VGLUT) by the ability to block the uptake of 250 uM of [3,4-3H]-L-glutamate into synaptic vesicles isolated from rat forebrain at equimolar conc. (250 uM ). Format: functional. A digest of the protocol: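 Same vesicle uptake set-up (0.25 mM [3H]-L-glutamate, 2.0 mM ATP, 30 °C, 1.5 min, filtration/LSC, ATP-free background subtracted), with inhibitor at 250 µM added with substrate. Expressed as % of control uptake, mean ± SEM (n).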

Test [3] has as its target T2, Vesicular glutamate transporter 3 (Rattus norvegicus, UniProt Q7TSF2).
T2 sequence (Q7TSF2 whole entry): T1 sequence (whole entry)
As to the kind of experiment: Evaluated for competitive inhibition against Vesicular glutamate transporter (VGLUT), and Ki value was reported.

Test [4] has as its target T2, Vesicular glutamate transporter 3. As to the kind of experiment: Estimated inhibitory conc. against Vesicular glutamate transporter (VGLUT), using Cheng-Prushoff equation. The essentials: (§1)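 Rat forebrain synaptic vesicles (male Sprague-Dawley, stored -80 °C). Vesicles (100-150 µg protein) preincubated 5 min at 30 °C. Ran 1.5 min, then filtration and LSC. Uptake without ATP subtracted. IC50 from dose-response; Ki by Cheng-Prusoff.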

For test [5] the target is unchanged. As to the kind of experiment: Inhibitory conc. against Vesicular glutamate transporter (VGLUT), derived from Lineweaver-Burke analysis. A digest of the protocol: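 Uptake into rat forebrain synaptic vesicles (ATP 2.0 mM, 30 °C, 1.5 min, [3H]-L-glutamate, filtration and LSC) run across both inhibitor and substrate concentrations. Ki from Lineweaver-Burk double reciprocal plots (1/V vs 1/[S]) and a replot of Km(app) against inhibitor concentration.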

The target is the same in test [6]. As to the kind of experiment: Compound was evaluated for competitive inhibition against Vesicular glutamate transporter (VGLUT), and Ki value was reported,.using Cheng-Prushoff equation. A digest of the protocol: as §1
Test [7] shares this target. As to the kind of experiment: Compound was evaluated for the inhibition of Vesicular glutamate transporter (VGLUT).

Take `O=C(O)c1cc(C(=O)O)c2cc(Br)ccc2n1`: the results for the Glutamate uptake remaining (% of control) in test [1] and in test [2] were 2% and 74%, respectively.
Consider `COc1ccc2nc(C(=O)O)cc(C(=O)O)c2c1`, for which the Glutamate uptake remaining (% of control) is 51% in test [1] and 100% in test [2].
Regarding `COc1cccc2c(C(=O)O)cc(C(=O)O)nc12`, the Glutamate uptake remaining (% of control) in test [1] was found to be 20%; in test [2], 90%.
Consider `O=C(O)c1cc(C(=O)O)c2cc(OCCCCCCO)ccc2n1`, for which, in test [2], the Glutamate uptake remaining (% of control) amounted to 74%.
For the compound `COc1cc(OC)c2c(C(=O)O)cc(C(=O)O)nc2c1`, the Glutamate uptake remaining (% of control) in test [1] turned out to be 15%; in test [2], 100%.
Turning to `O=C(O)c1cc(C(=O)O)c2cccc(Br)c2n1`, the Glutamate uptake remaining (% of control) in test [1] worked out at 7%; in test [2], 100%.
With `Cc1cc(-c2ccc(/N=N/c3ccc4c(S(=O)(=O)O)cc(S(=O)(=O)O)c(N)c4c3O)c(C)c2)ccc1/N=N/c1ccc2c(S(=O)(=O)O)cc(S(=O)(=O)O)c(N)c2c1O` [EVANS BLUE], the inhibition constant Ki (usually the equilibrium dissociation constant of an inhibitor or competing ligand from its target) in test [3] is 0.04 µM.
In turn, `O=C(O)c1cc(C(=O)O)c2ccc(CCc3ccccc3)cc2n1` returned a Glutamate uptake remaining (% of control) in test [2] of 29%.
As to `O=C(O)c1cc(C(=O)O)c2cc(OCc3ccccc3)ccc2n1`, the Glutamate uptake remaining (% of control) in test [1] amounted to 3%; in test [2] it was 85%. Also, the Ki in test [4] is 368 µM.
On to `O=C(O)c1cc(C(=O)O)c2cc3c(cc2n1)OCO3`, for which the Glutamate uptake remaining (% of control) in test [1] is 24%; in test [2], 100%.
As for `O=C(O)c1cc(C(=O)O)c2cc(Cl)ccc2n1`, the Glutamate uptake remaining (% of control) in test [1] was found to be 1%; in test [2] it was 73%.
`O=C(O)c1cc(C(=O)O)c2ccc(-c3ccccc3)cc2n1` registered a Glutamate uptake remaining (% of control) in test [2] of 91%.
Regarding `O=C(O)c1cc(C(=O)O)c2cc(/C=C/c3ccc(-c4ccccc4)cc3)ccc2n1`, the inhibition constant (Ki) in test [4] is 64 µM. In addition, the Glutamate uptake remaining (% of control) in test [2] is 37%.
In the case of `O=C(O)c1cc(C(=O)O)c2cc(/C=C/c3cccc4ccccc34)ccc2n1`, the Glutamate uptake remaining (% of control) in test [2] stood at 21%.
Take `COc1cc(OC)c2nc(C(=O)O)cc(C(=O)O)c2c1`: the Glutamate uptake remaining (% of control) in test [1] is 40%; in test [2] it was 100%.
In the case of `O=C(O)c1cc(C(=O)O)c2cc(CCc3ccccc3)ccc2n1`, the Ki in test [4] is 143 µM. For the same compound, the Glutamate uptake remaining (% of control) in test [2] came out at 47%.
In the case of `N[C@]1(C(=O)O)CC[C@H](C(=O)O)C1` (relative stereo), in test [3], the affinity corresponds to a Ki of 700 µM.
For the compound `COc1cc2nc(C(=O)O)cc(C(=O)O)c2cc1OC`, the Glutamate uptake remaining (% of control) in test [1] worked out at 58%; in test [2], 100%.
In the case of `O=C(O)c1cc(C(=O)O)c2cc(-c3ccc(-c4ccccc4)cc3)ccc2n1`, the figures for the Ki in test [4] and in test [5] were 41 µM and 95 µM, respectively. This compound registered a Glutamate uptake remaining (% of control) in test [2] of 20%.
For the compound `O=C(O)c1cc(C(=O)O)c2cc3c(cc2n1)OCCO3`, the Glutamate uptake remaining (% of control) in test [1] came to 12%; in test [2] it was 100%.
Compound `O=C(O)c1cc(C(=O)O)c2cccc(C(=O)O)c2n1` displayed a Glutamate uptake remaining (% of control) in test [2] of 100%.
For `O=C(O)c1cc(C(=O)O)c2c(F)cccc2n1`, the Glutamate uptake remaining (% of control) in test [1] is 54%; in test [2], 100%.
Take `COc1cc(-c2ccc(/N=N/c3ccc4c(S(=O)(=O)O)cc(S(=O)(=O)O)c(N)c4c3O)c(OC)c2)ccc1/N=N/c1ccc2c(S(=O)(=O)O)cc(S(=O)(=O)O)c(N)c2c1O` [CHICAGO SKY BLUE]: the inhibitory constant (Ki) in test [3] is 0.19 µM.
On to `O=C(O)c1cc(C(=O)O)c2cc(/N=N/c3ccccc3)ccc2n1`, for which the results for the Glutamate uptake remaining (% of control) in test [1] and in test [2] were 0% and 31%, respectively. Also, the affinity in test [6], expressed as Ki, was 288 µM.
`CCOc1ccc2nc(C(=O)O)cc(C(=O)O)c2c1` displayed a Glutamate uptake remaining (% of control) in test [2] of 97%.
`COc1ccc(OC)c2c(C(=O)O)cc(C(=O)O)nc12`: the Glutamate uptake remaining (% of control) is 62% in test [1] and 100% in test [2].
With `C=C(C[C@H](N)C(=O)O)C(=O)O`, in test [3], the Ki came to 3000 µM.
With `O=C(O)c1cc(C(=O)O)c2ccccc2n1`, the Glutamate uptake remaining (% of control) came to 38% in test [1] and 100% in test [2].
In the case of `O=C(O)c1cc(C(=O)O)c2cc(Br)cc(Br)c2n1`, in test [1], the Glutamate uptake remaining (% of control) worked out at 2%.
As for `CCCCCCOc1ccc2nc(C(=O)O)cc(C(=O)O)c2c1`, the Glutamate uptake remaining (% of control) in test [2] came out at 79%.
The same measure, in the same setting: next, `O=C(O)c1cc(C(=O)O)c2cc(OCCO)ccc2n1`: 100%.
`O=C(O)c1cc(C(=O)O)c2cccc(F)c2n1`: the results for the Glutamate uptake remaining (% of control) in test [1] and in test [2] were 39% and 100%, respectively.
The compound `O=C(O)c1cc(C(=O)O)c2c(/C=C/c3ccccc3)cccc2n1` returned a Glutamate uptake remaining (% of control) in test [2] of 27%.
`O=C(O)c1cc(C(=O)O)c2cc(-c3ccccc3)ccc2n1` displayed a Glutamate uptake remaining (% of control) in test [2] of 77%.
Take `O=C(O)c1cc(C(=O)O)c2c(-c3cccc4ccccc34)cccc2n1`: in test [2], the Glutamate uptake remaining (% of control) was 64%.
As to `O=C(O)c1cc(C(=O)O)c2cc(O)ccc2n1`, the Glutamate uptake remaining (% of control) in test [2] is 100%.
Consider `O=C(O)c1cc(C(=O)O)c2cccc(-c3ccccc3)c2n1`, for which the Glutamate uptake remaining (% of control) in test [2] amounted to 88%.
`O=C(O)c1cc(=O)c2ccccc2[nH]1` [TRANSTORINE] showed an inhibition constant (Ki) in test [7] of 1300 µM.
As for `O=C(O)c1cc(C(=O)O)c2cc(I)ccc2n1`, the figures for the Glutamate uptake remaining (% of control) in test [1] and in test [2] were 10% and 87%, respectively.
For the compound `COc1ccc2c(C(=O)O)cc(C(=O)O)nc2c1`, the results for the Glutamate uptake remaining (% of control) in test [1] and in test [2] were 48% and 100%, respectively.
As for `O=C(O)c1cc(C(=O)O)c2cccc(O)c2n1`, the Glutamate uptake remaining (% of control) came to 2% in test [1] and 73% in test [2]. Moreover, the inhibitory constant (Ki) in test [4] was 286 µM.
With `O=C(O)c1cc(C(=O)O)c2c(Br)cccc2n1`, the Glutamate uptake remaining (% of control) in test [1] amounted to 11%; in test [2] it was 100%.
As for `O=C(O)c1cc(O)c2ccc(Cl)cc2n1` [7-CHLOROKYNURENIC ACID], the inhibition constant (Ki) in test [3] is 590 µM.
`O=C(O)c1cc(C(=O)O)c2cc(Oc3ccccc3)ccc2n1` displayed a Glutamate uptake remaining (% of control) in test [2] of 74%.
In turn, `O=C(O)c1cc(C(=O)O)c2ccc(O)cc2n1` registered a Glutamate uptake remaining (% of control) in test [2] of 100%.
`O=C(O)c1cc(C(=O)O)c2cc(OC3CCCCC3)ccc2n1` displayed a Glutamate uptake remaining (% of control) in test [2] of 67%.
For `O=C(O)c1cc(C(=O)O)c2ccc(OCc3ccccc3)cc2n1`, the values for the Glutamate uptake remaining (% of control) in test [1] and in test [2] were 1% and 50%, respectively.
As to `O=C(O)c1cc(O)c2cccc(O)c2n1` [XANTHURENATE], the affinity in test [3], expressed as Ki, was 190 µM.
For `O=C(O)c1cc(C(=O)O)c2cc(OCCc3ccccc3)ccc2n1`, the inhibition constant Ki in test [4] is 189 µM.
For the compound `O=C(O)c1cc(C(=O)O)c2cccc(-c3cccc4ccccc34)c2n1`, the Glutamate uptake remaining (% of control) in test [2] came out at 70%.
For `O=C(O)c1cc(C(=O)O)c2ccc(Cl)c(Cl)c2n1`, the Glutamate uptake remaining (% of control) in test [1] is 2%.
`O=C(O)c1cc(C(=O)O)c2cc(-c3cccc4ccccc34)ccc2n1`: the Glutamate uptake remaining (% of control) in test [2] turned out to be 53%.
Consider `O=C(O)c1cc(C(=O)O)c2c(-c3ccccc3)cccc2n1`, for which the Glutamate uptake remaining (% of control) in test [2] came to 100%.
Still for that read-out and setting: the result for `O=C(O)c1cc(C(=O)O)c2c(I)cccc2n1` reads 100%.
With `O=C(O)c1cc(C(=O)O)c2cc(/C=C/c3ccccc3)ccc2n1`, the inhibition constant (Ki) in test [4] was 167 µM; in test [5], 129 µM. In addition, in test [2], the Glutamate uptake remaining (% of control) came to 51%.
